Experimental data reported in ChEMBL document CHEMBL1123964, “Potent, long-acting luteinizing hormone-releasing hormone antagonists containing new synthetic amino acids: N,N'-dialkyl-D-homoarginines” (J Med Chem, 1988).
Square brackets hold non-standard residues; d marks the D form. Peptide text beside a SMILES is read from it. d(hArg(Et2)) = CCN=C(NCC)NCCCC[C@@H](N)C(=O)O; dPhe(4-Cl) = N[C@H](Cc1ccc(Cl)cc1)C(=O)O; d2Nal = N[C@H](Cc1ccc2ccccc2c1)C(=O)O

Legend:
[1] = target: T1, Gonadotropin-releasing hormone receptor (Rattus norvegicus) (UniProt P30969); test: Antiovulatory activity on proestrus following administration of solution in corn oil in rat.; format: functional, organism-based
T1 sequence (whole entry): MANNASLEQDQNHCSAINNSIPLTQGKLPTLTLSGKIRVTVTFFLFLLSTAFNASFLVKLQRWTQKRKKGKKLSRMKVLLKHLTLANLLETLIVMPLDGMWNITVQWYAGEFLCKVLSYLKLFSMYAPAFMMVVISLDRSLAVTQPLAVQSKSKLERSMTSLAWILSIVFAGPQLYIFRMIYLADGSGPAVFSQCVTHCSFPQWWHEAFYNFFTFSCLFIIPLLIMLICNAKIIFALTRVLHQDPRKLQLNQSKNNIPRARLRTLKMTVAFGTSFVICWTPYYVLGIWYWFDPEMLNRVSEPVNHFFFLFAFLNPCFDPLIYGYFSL
Summary of the method: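 Rats with at least two normal 4-day cycles were used. They were injected sc with the analogue in corn oil at noon on proestrus, about 2 h before the preovulatory LH-RH surge. Oviducts were removed on the morning of expected estrus and checked microscopically for fresh eggs, which were counted. ED50 came from percent of females ovulating plotted against log-dose, with 10 animals per dose group.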

[2] = target: T1, Gonadotropin-releasing hormone receptor (Rattus norvegicus); test: Antiovulatory activity on proestrus was measured by administering as a solution in 50% propylene glycol / 0.9% saline in rat; format: functional
[3] = target: T1, Gonadotropin-releasing hormone receptor (Rattus norvegicus); test: Antiovulatory activity on diestrus II following administration as a solution in corn oil (24h earlier) in rat.; format: functional, organism-based
Summary of the method: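 Female rats with at least two normal 4-day cycles before the test cycle were selected. They received the analogue sc in corn oil at noon on diestrus II, 24 h before the proestrus dosing time. On the morning of expected estrus the oviducts were examined under a dissecting microscope, and freshly ovulated eggs were counted. ED50 was taken from percent ovulating versus log-dose, with 10 rats per dose group and usually three or more dose groups.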

ED50 (ug injection-1) [1]	ED50 (ug injection-1) [2]	ED50 (ug injection-1) [3]	Structure (SMILES)
1.7			CCNC(=NCCCC[C@@H](NC(=O)[C@H](Cc1ccc(O)cc1)NC(=O)[C@H](CO)NC(=O)[C@@H](Cc1ccc2ccccc2c1)NC(=O)[C@@H](Cc1ccc(Cl)cc1)NC(=O)[C@@H](Cc1ccc2ccccc2c1)NC(C)=O)C(=O)N[C@@H](CC(C)C)C(=O)N[C@@H](CCCN=C(N)N)C(=O)N1CCC[C@H]1C(=O)N[C@H](C)C(N)=O)NCC
	> 2		CC/N=C(\NCCCC[C@@H](NC(=O)[C@H](Cc1ccc(O)cc1)NC(=O)[C@H](CO)NC(=O)[C@@H](Cc1c[nH]c2ccccc12)NC(=O)[C@@H](Cc1ccc(Cl)cc1)NC(=O)[C@@H](Cc1ccc(Cl)cc1)NC(C)=O)C(=O)N[C@@H](CC(C)C)C(=O)N[C@@H](CCCN=C(N)N)C(=O)N1CCC[C@H]1C(=O)NCC(N)=O)NCCCN(C)C
	11.5		CCNC(=NCCCC[C@H](NC(=O)[C@H](CO)NC(=O)[C@@H](Cc1c[nH]c2ccccc12)NC(=O)[C@@H](Cc1ccc(Cl)cc1)NC(=O)[C@@H](Cc1ccc2ccccc2c1)NC(C)=O)C(=O)N[C@H](Cc1ccc(O)cc1)C(=O)N[C@@H](Cc1c[nH]c2ccccc12)C(=O)N[C@@H](CCCN=C(N)N)C(=O)N1CCC[C@H]1C(=O)N[C@H](C)C(N)=O)NCC
	> 16		CCCCCCNC(=NCCCC[C@@H](NC(=O)[C@H](Cc1ccc(O)cc1)NC(=O)[C@H](CCCN)NC(=O)[C@@H](Cc1c[nH]c2ccccc12)NC(=O)[C@@H](Cc1ccc(Cl)cc1)NC(=O)[C@@H](Cc1ccc(Cl)cc1)NC(C)=O)C(=O)N[C@@H](CC(C)C)C(=O)N[C@@H](CCCN=C(N)N)C(=O)N1CCC[C@H]1C(=O)N[C@H](C)C(N)=O)NCCCCCC
	1.7		CCNC(=NCCCC[C@@H](NC(=O)[C@H](Cc1ccc(O)cc1)NC(=O)[C@H](CO)NC(=O)[C@@H](Cc1ccncc1)NC(=O)[C@@H](Cc1ccc(Cl)cc1)NC(=O)[C@@H](Cc1ccc2ccccc2c1)NC(C)=O)C(=O)N[C@@H](CC(C)C)C(=O)N[C@@H](CCCN=C(N)N)C(=O)N1CCC[C@H]1C(=O)N[C@H](C)C(N)=O)NCC
	8		CCNC(=NCCCC[C@@H](NC(C)=O)C(=O)N[C@H](Cc1ccc(Cl)cc1)C(=O)N[C@H](Cc1c[nH]c2ccccc12)C(=O)N[C@@H](CO)C(=O)N[C@@H](Cc1ccc(O)cc1)C(=O)N[C@H](Cc1ccc2ccccc2c1)C(=O)N[C@@H](CC(C)C)C(=O)N[C@@H](CCCN=C(N)N)C(=O)N1CCC[C@H]1C(=O)N[C@H](C)C(N)=O)NCC
	0.75	8	CCNC(=NCCCC[C@@H](NC(=O)[C@H](Cc1ccc(O)cc1)NC(=O)[C@H](CO)NC(=O)[C@@H](Cc1c[nH]c2ccccc12)NC(=O)[C@@H](Cc1ccc(Cl)cc1)NC(=O)[C@@H](Cc1ccc2ccccc2c1)NC(C)=O)C(=O)N[C@@H](Cc1ccccc1)C(=O)N[C@@H](CCCN=C(N)N)C(=O)N1CCC[C@H]1C(=O)N[C@H](C)C(N)=O)NCC (Ac-[d2Nal][dPhe(4-Cl)][dW]SY[d(hArg(Et2))]FRP[dA]-NH2)
	> 2		CCNC(=NCCCC[C@@H](NC(=O)[C@H](Cc1ccc(O)cc1)NC(=O)[C@H](CO)NC(=O)[C@@H](Cc1c[nH]c2ccccc12)NC(=O)[C@@H](Cc1ccc(F)cc1)NC(=O)[C@@H](Cc1ccc2ccccc2c1)NC(C)=O)C(=O)N[C@@H](CC(C)C)C(=O)N[C@@H](CCCN=C(N)N)C(=O)N1CCC[C@H]1C(=O)NCC(N)=O)NCCCN(C)C
	16	> 16	CC(=O)N[C@H](Cc1ccc(Cl)cc1)C(=O)N[C@H](Cc1ccc(Cl)cc1)C(=O)N[C@H](Cc1c[nH]c2ccccc12)C(=O)N[C@@H](CO)C(=O)N[C@@H](Cc1ccc(O)cc1)C(=O)N[C@H](CCCCN=C(NC(C)C)NC(C)C)C(=O)N[C@@H](CC(C)C)C(=O)N[C@@H](CCCN=C(N)N)C(=O)N1CCC[C@H]1C(=O)N[C@H](C)C(N)=O
	0.6	> 4	CCNC(=NCCCC[C@@H](NC(=O)[C@H](Cc1ccc(O)cc1)NC(=O)[C@H](CO)NC(=O)[C@@H](Cc1cccnc1)NC(=O)[C@@H](Cc1ccc(Cl)cc1)NC(=O)[C@@H](Cc1ccc2ccccc2c1)NC(C)=O)C(=O)N[C@@H](CC(C)C)C(=O)N[C@@H](CCCN=C(N)N)C(=O)N1CCC[C@H]1C(=O)N[C@H](C)C(N)=O)NCC
	7.5		CCCNC(=NCCCC[C@@H](NC(=O)[C@H](Cc1ccc(O)cc1)NC(=O)[C@H](CO)NC(=O)[C@@H](Cc1ccc2ccccc2c1)NC(=O)[C@@H](Cc1ccc(F)cc1)NC(=O)[C@@H](Cc1ccc2ccccc2c1)NC(C)=O)C(=O)N[C@@H](CC(C)C)C(=O)N[C@@H](CCCN=C(N)N)C(=O)N1CCC[C@H]1C(=O)NCC(N)=O)NCCC
	5.5		CCNC(=NCCCC[C@@H](NC(=O)[C@H](Cc1ccc(O)cc1)NC(=O)[C@H](CO)NC(=O)[C@@H](Cc1ccc2ccccc2c1)NC(=O)[C@@H](Cc1ccc(Cl)cc1)NC(=O)[C@@H](Cc1c[nH]c2ccccc12)NC(C)=O)C(=O)N[C@@H](CC(C)C)C(=O)N[C@@H](CCCN=C(N)N)C(=O)N1CCC[C@H]1C(=O)N[C@H](C)C(N)=O)NCC
	16		CCCCCCNC(=NCCCC[C@@H](NC(=O)[C@H](Cc1ccc(O)cc1)NC(=O)[C@H](CO)NC(=O)[C@@H](Cc1c[nH]c2ccccc12)NC(=O)[C@@H](Cc1ccc(F)cc1)NC(=O)[C@@H](CO)NC(C)=O)C(=O)N[C@@H](CC(C)C)C(=O)N[C@@H](CCCN=C(N)N)C(=O)N1CCC[C@H]1C(=O)NCC(N)=O)NCCCCCC
	3.4	> 16	CCCCNC(=NCCCC[C@@H](NC(=O)[C@H](Cc1ccc(O)cc1)NC(=O)[C@H](CO)NC(=O)[C@@H](Cc1c[nH]c2ccccc12)NC(=O)[C@@H](Cc1ccc(Cl)cc1)NC(=O)[C@@H](Cc1ccc2ccccc2c1)NC(C)=O)C(=O)N[C@@H](CC(C)C)C(=O)N[C@@H](CCCN=C(N)N)C(=O)N1CCC[C@H]1C(=O)N[C@H](C)C(N)=O)NCCCC
	0.55	9.5	CCNC(=NCCCC[C@@H](NC(=O)[C@H](Cc1ccc(O)cc1)NC(=O)[C@H](CO)NC(=O)[C@@H](Cc1c[nH]c2ccccc12)NC(=O)[C@@H](Cc1ccc(Cl)cc1)NC(=O)[C@@H](Cc1ccc2ccccc2c1)NC(C)=O)C(=O)N[C@@H](CC(C)C)C(=O)N[C@@H](CCCN=C(N)N)C(=O)N1CCC[C@H]1C(=O)NNC(N)=O)NCC
	1.6		CCNC(=NCCCC[C@H](NC(=O)[C@H](CO)NC(=O)[C@@H](Cc1c[nH]c2ccccc12)NC(=O)[C@@H](Cc1ccc(Cl)cc1)NC(=O)[C@@H](Cc1ccc2ccccc2c1)NC(C)=O)C(=O)N[C@H](Cc1ccc2ccccc2c1)C(=O)N[C@@H](CC(C)C)C(=O)N[C@@H](CCCN=C(N)N)C(=O)N1CCC[C@H]1C(=O)N[C@H](C)C(N)=O)NCC
	2.4	> 16	CCNC(=O)[C@@H]1CCCN1C(=O)[C@H](CCCN=C(N)N)NC(=O)[C@H](CC(C)C)NC(=O)[C@@H](CCCCN=C(NCC)NCC)NC(=O)[C@H](Cc1ccc(O)cc1)NC(=O)[C@H](CO)NC(=O)[C@@H](Cc1c[nH]c2ccccc12)NC(=O)[C@@H](Cc1ccc(Cl)cc1)NC(=O)[C@@H](Cc1ccc2ccccc2c1)NC(C)=O
	0.4		CCNC(=NCCCC[C@@H](NC(=O)[C@H](Cc1ccc(O)cc1)NC(=O)[C@H](CO)NC(=O)[C@@H](Cc1c[nH]c2ccccc12)NC(=O)[C@@H](Cc1ccc(F)cc1)NC(=O)[C@@H](Cc1ccc2ccccc2c1)NC(C)=O)C(=O)N[C@@H](CC(C)C)C(=O)N[C@@H](CCCN=C(N)N)C(=O)N1CCC[C@H]1C(=O)N[C@H](C)C(N)=O)NCC
	> 16		CCNC(=NCCCC[C@H](NC(=O)[C@H](CO)NC(=O)[C@@H](Cc1c[nH]c2ccccc12)NC(=O)[C@@H](Cc1ccc(Cl)cc1)NC(=O)[C@@H](CCCCN=C(NCC)NCC)NC(C)=O)C(=O)N[C@H](Cc1ccc(O)cc1)C(=O)N[C@@H](Cc1c[nH]c2ccccc12)C(=O)N[C@@H](CCCN=C(N)N)C(=O)N1CCC[C@H]1C(=O)N[C@H](C)C(N)=O)NCC
	0.5	< 4	CCNC(=NCCCC[C@@H](NC(=O)[C@H](Cc1ccc(O)cc1)NC(=O)[C@H](CO)NC(=O)[C@@H](Cc1c[nH]c2ccccc12)NC(=O)[C@@H](Cc1ccc(Cl)cc1)NC(=O)[C@@H](Cc1ccc2ccccc2c1)NC(C)=O)C(=O)N[C@@H](CC(C)C)C(=O)N[C@@H](CCCN=C(N)N)C(=O)N1CCC[C@H]1C(=O)N[C@H](C)C(N)=O)NCC (stereo in doubt; 25)
	1.7		CCNC(=NCCCC[C@H](NC(=O)[C@H](CO)NC(=O)[C@@H](Cc1c[nH]c2ccccc12)NC(=O)[C@@H](Cc1ccc(Cl)cc1)NC(=O)[C@@H](Cc1ccc2ccccc2c1)NC(C)=O)C(=O)N[C@H](Cc1ccc(O)cc1)C(=O)N[C@@H](CC(C)C)C(=O)N[C@@H](CCCN=C(N)N)C(=O)N1CCC[C@H]1C(=O)N[C@H](C)C(N)=O)NCC
	0.7		CCNC(=NCCCC[C@@H](NC(=O)[C@H](Cc1ccc(O)cc1)NC(=O)[C@H](CO)NC(=O)[C@@H](Cc1cccnc1)NC(=O)[C@@H](Cc1ccc(F)cc1)NC(=O)[C@@H](Cc1ccc2ccccc2c1)NC(C)=O)C(=O)N[C@@H](CC(C)C)C(=O)N[C@@H](CCCN=C(N)N)C(=O)N1CCC[C@H]1C(=O)N[C@H](C)C(N)=O)NCC
	1.2		CCNC(=NCCCC[C@@H](NC(=O)[C@H](Cc1ccc(O)cc1)NC(=O)[C@H](CO)NC(=O)[C@@H](Cc1c[nH]c2ccccc12)NC(=O)[C@@H](Cc1ccc(Cl)cc1)NC(=O)[C@@H](Cc1ccc2ccccc2c1)NC(C)=O)C(=O)N[C@@H](Cc1c[nH]c2ccccc12)C(=O)N[C@@H](CCCN=C(N)N)C(=O)N1CCC[C@H]1C(=O)N[C@H](C)C(N)=O)NCC
